Experimental data: ChEMBL document CHEMBL2346664, “Synthesis, characterization and in vitro anticancer evaluation of novel 1,2,4-triazolin-3-one derivatives” (2013)

Tests used:
Format in all cases: functional
[1] = system: SNB-75; test: Growth inhibition of human SNB75 cells assessed as cell growth at 10 '-6 M after 48 hrs by sulforhodamine B assay; settings: SNB-75, 48 h, read-out: Activity
[2] = system: SW-620; test: Growth inhibition of human SW620 cells assessed as cell growth at 10 '-4 M after 48 hrs by sulforhodamine B assay; settings: SW-620, 48 h, read-out: Activity
[3] = system: NCI-H23; test: Growth inhibition of human NCI-H23 cells assessed as cell growth at 10 '-7 M after 48 hrs by sulforhodamine B assay; settings: NCI-H23, 48 h, read-out: Activity
[4] = system: NCI-H460; test: Growth inhibition of human NCI-H460 cells assessed as cell growth at 10 '-5 M after 48 hrs by sulforhodamine B assay; settings: NCI-H460, 48 h, read-out: Activity
[5] = system: OVCAR-3; test: Growth inhibition of human OVCAR3 cells assessed as growth inhibition at 10 uM after 48 hrs by sulforhodamine B assay; settings: OVCAR-3, 48 h, read-out: GI
[6] = system: SF-295; test: Growth inhibition of human SF295 cells assessed as cell growth at 10 '-5 M after 48 hrs by sulforhodamine B assay; settings: SF-295, 48 h, read-out: Activity
[7] = system: OVCAR-4; test: Growth inhibition of human OVCAR4 cells assessed as growth inhibition at 10 uM after 48 hrs by sulforhodamine B assay; settings: OVCAR-4, 48 h, read-out: GI
[8] = system: UACC-62; test: Growth inhibition of human UACC62 cells assessed as cell growth at 10 '-7 M after 48 hrs by sulforhodamine B assay; settings: UACC-62, 48 h, read-out: Activity
[9] = system: DU-145; test: Growth inhibition of human DU145 cells assessed as cell growth at 10 '-4 M after 48 hrs by sulforhodamine B assay; settings: DU-145, 48 h, read-out: Activity
[10] = system: RXF 393; test: Growth inhibition of human RXF393 cells assessed as cell growth at 10 '-5 M after 48 hrs by sulforhodamine B assay; settings: RXF 393, 48 h, read-out: Activity
[11] = system: SK-MEL-28; test: Growth inhibition of human SK-MEL-28 cells assessed as cell growth at 10 '-7 M after 48 hrs by sulforhodamine B assay; settings: SK-MEL-28, 48 h, read-out: Activity
[12] = system: IGROV-1; test: Growth inhibition of human IGROV1 cells assessed as cell growth at 10 '-6 M after 48 hrs by sulforhodamine B assay; settings: IGROV-1, 48 h, read-out: Activity
[13] = system: LOX IMVI; test: Growth inhibition of human LOXIMVI cells assessed as cell growth at 10 '-7 M after 48 hrs by sulforhodamine B assay; settings: read-out: Activity
[14] = system: SK-MEL-28; test: Growth inhibition of human SK-MEL-28 cells assessed as cell growth at 10 '-6 M after 48 hrs by sulforhodamine B assay; settings: SK-MEL-28, 48 h, read-out: Activity
[15] = system: SK-OV-3; test: Growth inhibition of human SKOV3 cells assessed as cell growth at 10 '-5 M after 48 hrs by sulforhodamine B assay; settings: SK-OV-3, 48 h, read-out: Activity
[16] = system: IGROV-1; test: Growth inhibition of human IGROV1 cells assessed as cell growth at 10 '-7 M after 48 hrs by sulforhodamine B assay; settings: IGROV-1, 48 h, read-out: Activity
[17] = system: SNB-19; test: Growth inhibition of human SNB19 cells assessed as cell growth at 10 '-4 M after 48 hrs by sulforhodamine B assay; settings: SNB-19, 48 h, read-out: Activity
[18] = system: K562; test: Growth inhibition of human K562 cells assessed as cell growth at 10 '-6 M after 48 hrs by sulforhodamine B assay; settings: K562, 48 h, read-out: Activity
[19] = system: TK-10; test: Growth inhibition of human TK10 cells assessed as cell growth at 10 '-7 M after 48 hrs by sulforhodamine B assay; settings: TK-10, 48 h, read-out: Activity
[20] = system: TK-10; test: Growth inhibition of human TK10 cells assessed as cell growth at 10 '-8 M after 48 hrs by sulforhodamine B assay; settings: TK-10, 48 h, read-out: Activity
[21] = system: RXF 393; test: Growth inhibition of human RXF393 cells assessed as cell growth at 10 '-6 M after 48 hrs by sulforhodamine B assay; settings: RXF 393, 48 h, read-out: Activity
[22] = system: CAKI-1; test: Growth inhibition of human CAKI-1 cells assessed as cell growth at 10 '-4 M after 48 hrs by sulforhodamine B assay; settings: CAKI-1, 48 h, read-out: Activity
Summary of the method: (§1)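 Percent growth at each of the five concentrations of the 48 h continuous-exposure NCI SRB screen. Drug stocks were in DMSO at 400× the top final concentration and diluted in medium with gentamicin. Growth was calculated as [(Ti-Tz)/(C-Tz)]×100 when Ti ≥ Tz, or [(Ti-Tz)/Tz]×100 when Ti < Tz. Tz plates were fixed at drug addition; untreated wells served as control. Absorbance was read at 515 nm.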

[23] = system: MDA-MB-231; test: Growth inhibition of human MDA-MB-231 cells assessed as cell growth at 10 '-4 M after 48 hrs by sulforhodamine B assay; settings: MDA-MB-231, 48 h, read-out: Activity
[24] = system: SK-OV-3; test: Growth inhibition of human SKOV3 cells assessed as cell growth at 10 '-6 M after 48 hrs by sulforhodamine B assay; settings: SK-OV-3, 48 h, read-out: Activity
[25] = system: UACC-62; test: Growth inhibition of human UACC62 cells assessed as cell growth at 10 '-4 M after 48 hrs by sulforhodamine B assay; settings: UACC-62, 48 h, read-out: Activity
[26] = system: SK-MEL-2; test: Growth inhibition of human SK-MEL-2 cells assessed as cell growth at 10 '-8 M after 48 hrs by sulforhodamine B assay; settings: SK-MEL-2, 48 h, read-out: Activity
[27] = system: SNB-75; test: Growth inhibition of human SNB75 cells after 48 hrs by sulforhodamine B assay; settings: SNB-75, 48 h, read-out: LD50 (the source's name)
[28] = system: LOX IMVI; test: Growth inhibition of human LOXIMVI cells assessed as cell growth at 10 '-4 M after 48 hrs by sulforhodamine B assay; settings: read-out: Activity
[29] = system: HCT-116; test: Growth inhibition of human HCT116 cells assessed as cell growth at 10 '-7 M after 48 hrs by sulforhodamine B assay; settings: HCT-116, 48 h, read-out: Activity
[30] = system: SK-MEL-2; test: Growth inhibition of human SK-MEL-2 cells after 48 hrs by sulforhodamine B assay; settings: SK-MEL-2, 48 h
[31] = system: DU-145; test: Growth inhibition of human DU145 cells assessed as growth inhibition at 10 uM after 48 hrs by sulforhodamine B assay; settings: DU-145, 48 h, read-out: GI
[32] = system: ACHN; test: Growth inhibition of human ACHN cells assessed as cell growth at 10 '-7 M after 48 hrs by sulforhodamine B assay; settings: read-out: Activity; summary of the method: as §1
[33] = system: NCI-H226; test: Growth inhibition of human NCI-H226 cells assessed as growth inhibition at 10 uM after 48 hrs by sulforhodamine B assay; settings: NCI-H226, 48 h, read-out: GI
[34] = system: T47D; test: Growth inhibition of human T47D cells assessed as cell growth at 10 '-7 M after 48 hrs by sulforhodamine B assay; settings: read-out: Activity
[35] = system: SN12C; test: Growth inhibition of human SN12C cells assessed as cell growth at 10 '-6 M after 48 hrs by sulforhodamine B assay; settings: read-out: Activity

## Cc1cc(=O)oc2cc(OCCn3c(C)nn(-c4ccc(Cl)cc4)c3=O)ccc12
[1]
  growth at 1 µM: 74%
[2]
  growth at 100 µM: 25%
[3]
  growth at 0.1 µM: 91%
[4]
  growth at 10 µM: 9%
[5]
  inhibition of growth at 10 µM: 85.2%
[6]
  growth at 10 µM: 39%
[7]
  inhibition of growth at 10 µM: 32.9%
[8]
  growth at 0.1 µM: 90%
[9]
  growth at 100 µM: 10%
[10]
  growth at 10 µM: 18%
[11]
  growth at 0.1 µM: 87%
[12]
  growth at 1 µM: 93%
[13]
  growth at 0.1 µM: 88%
[14]
  growth at 1 µM: 67%
[15]
  growth at 10 µM: 16%
[16]
  growth at 0.1 µM: 112%
[17]
  growth at 100 µM: 20%
[18]
  growth at 1 µM: 53%
[19]
  growth at 0.1 µM: 101%
[20]
  growth at 0.01 µM: 94%
[21]
  growth at 1 µM: 75%
[22]
  growth at 100 µM: 52%
[23]
  growth at 100 µM: 11%
[24]
  growth at 1 µM: 88%
[25]
  growth at 100 µM: 30%
[26]
  growth at 0.01 µM: 104%
[27]
  CC50: > 1000 nM
[28]
  growth at 100 µM: 30%
[29]
  growth at 0.1 µM: 98%
[30]
  GI50: 1820 nM
  TGI: > 1000 nM
[30]; read-out: LD50 (the source's name)
  CC50: > 1000 nM
[31]
  inhibition of growth at 10 µM: 78.4%
[32]
  growth at 0.1 µM: 106%
[33]
  inhibition of growth at 10 µM: 49.9%
[34]
  growth at 0.1 µM: 99%
[35]
  growth at 1 µM: 82%
